OX1R antag-1: blocks the human orexin 1 receptor; inhibition, % at 6.6 µM; OX1R-expressing cells, FRET antagonist read-out; AID 485270; 330,000 tested, 1.8% active; O43613; in the data active means inhibition mostly above about 38%, no sharp cut-off; inactive means mostly below about 40%
TAAR1 antagonist: antagonists of human TAAR1; CHO RD-HGA16 TAAR1, Fluo-8 calcium fluorescence, antagonist; inhibition, % at 3 µM; 360,000 tested, 1.5% active;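 active means inhibition above a per-plate cutoff, the mean inhibition of test compounds on that plate plus 3 SD, cut at about 49% in these data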
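Material: CHO RD-HGA16 cells bearing hTAAR1; compound dosing: one-point dosing, 3 µM nominal final; schedule: dye loading 75 min at 37 °C, then 30 min room temperature; measured by: calcium fluorescence with Fluo-8; control set: vehicle and agonist controls; replication: n of 1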
TAAR1 ag: human TAAR1 agonism. Q96RJ0. CHO RD-HGA16 TAAR1, Fluo-8 calcium fluorescence; vehicle wells 0%, saturating PEA agonist 100%. activation, % at 3 µM. 360,000 tested, 0.99% active. AID 624467;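 active means activation above the mean activation of all test compounds in the run plus 3 SD, cut at about 38% in these data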
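Test system: RD-HGA16 (CHO) cells co-expressing Gα16 and hTAAR1; dosing: one-point dosing at 3 µM (nominal); timing: 17-24 h seeding, 75 min 37 °C dye, 30 min RT; signal: kinetic Fluo-8 calcium fluorescence; read-out basis: % activation relative to PEA EC100 response; controls: DMSO and PEA EC100; replicates: n 1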
GPR7 antag: blocks human GPR7 receptor signaling; P48145; GPR7-expressing cells, fluorescence antagonist assay; inhibition, % at 4.4 µM; 290,000 tested, 1.1% active; in the data active means inhibition above about 16%, passing the limit was not always enough;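 further: cells stimulated with the agonist NPW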
Target sequence (P48145 whole entry, looked up): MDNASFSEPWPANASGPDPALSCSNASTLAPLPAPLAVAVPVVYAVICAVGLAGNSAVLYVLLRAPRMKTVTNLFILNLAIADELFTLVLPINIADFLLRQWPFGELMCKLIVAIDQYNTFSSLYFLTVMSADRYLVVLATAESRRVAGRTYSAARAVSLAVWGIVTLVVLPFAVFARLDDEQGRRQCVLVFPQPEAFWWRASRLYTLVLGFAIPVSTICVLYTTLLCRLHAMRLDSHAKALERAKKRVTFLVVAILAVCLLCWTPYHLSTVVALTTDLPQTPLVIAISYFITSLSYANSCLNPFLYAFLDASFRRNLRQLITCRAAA
CHO parental Ca: counter-screen: ATP calcium response change in parental CHO cells. AID 463079. 330,000 tested, 0.63% active. inhibition, % at 5.6 µM. parental CHO-K1, ATP-induced calcium, Fluo-8 fluorescence;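 active means inhibition above that plate's mean sample inhibition plus 3 SD, cut at about 26% in these data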
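Assay system: untransfected parental CHO cell line. Also added: ATP agonist challenge. Dosing: one dose, 5.6 µM nominal. Measured by: Fluo-8 fluorescence. Read-out: % inhibition. Benchmarks: ATP wells versus no-ATP DMSO wells. Repeats: no replicates.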
OX1R antag-2: human HCRTR1 antagonism; 330,000 tested, 0.43% active; inhibition, % at 5 µM; CHO/OX1R cells, Fluo-8 calcium fluorescence, orexin A; O43613;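 active means inhibition above its plate's threshold, mean inhibition of all tested compounds on the plate plus 3 SD, cut at about 37% in these data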
TAAR1 ag confirm: confirmation of human TAAR1 agonists; shares compounds with TAAR1 ag; CHO RD-HGA16 TAAR1, Fluo-8 calcium fluorescence; scaled: DMSO 0%, maximal phenethylamine 100%; activation, % at 3 µM; 2,400 tested, 82% active; AID 651783;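 active means activation above a cutoff set at the run's mean compound activation plus 3 SD, cut at about 39% in these data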
Ga16 nonsel ag: nonselective agonist in parental cells, TAAR1 agonist counter-screen | shares compounds with TAAR1 ag | CHO-Ga16 parental, Fluo-8 calcium fluorescence; normalized to maximal ATP response, DMSO zero | activation, % at 3 µM | 2,400 tested, 50% active;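 active means activation above the run cutoff, the mean activation over all tested wells plus 3 SD, cut at about 12% in these data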
TAAR1 desens: TAAR1 response desensitization, agonist counter-screen; inhibition, % at 3 µM; shares compounds with TAAR1 ag; 2,400 tested, 46% active; AID 651951; CHO RD-HGA16 hTAAR1, Fluo-8 calcium, beta-PEA response inhibition;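 active means inhibition above the run cutoff, the mean inhibition of all test compounds plus 3 SD, cut at about 49% in these data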;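 further: beta-PEA stimulus applied at its EC80; loss of beta-PEA calcium signal after compound pretreatment read as receptor desensitization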
Ga16 nonsel ant: counter-screen for TAAR1 agonists: nonselective Ga16 antagonists | shares compounds with TAAR1 ag | CHO-Ga16 ATP-induced calcium, Fluo-8 fluorescence | inhibition, % at 3 µM | 2,400 tested, 39% active | AID 651952;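 active means inhibition above the plate's mean compound inhibition plus 3 SD, computed per plate, cut at about 22% in these data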
Of the large screens only hits and unclear results are named; the others gave an inactive call (follow-up assays come after a bar, where shown). Hits are enriched below; roughly 4.6% of the tested compounds scored in any of these assays.

O=C(NNC(=O)c1ccc(NC(=O)c2ccccc2)cc1)c1ccccc1	TAAR1 ag 60.9 | TAAR1 ag confirm inactive | Ga16 nonsel ag inactive | TAAR1 desens inactive | Ga16 nonsel ant inactive
Cc1cc2c(cc1C)-n1nnnc1C(N(C)CCc1ccccc1)C(=O)N2 (centres undefined)	TAAR1 ag 54.3 (no result: OX1R antag-1, GPR7 antag, CHO parental Ca, OX1R antag-2) | TAAR1 ag confirm 65.1 | Ga16 nonsel ag inactive | TAAR1 desens inactive | Ga16 nonsel ant inactive
COc1ccccc1N1CCN(C(=O)c2cccc3c(=O)c(C)c(-c4ccccc4)oc23)CC1	TAAR1 antagonist 60.2, TAAR1 ag 70.0 | TAAR1 ag confirm 68.7 | Ga16 nonsel ag 37.1 | TAAR1 desens inactive | Ga16 nonsel ant 33.0
C[C@@H]1CN([C@@H](C)CO)C(=O)CCCn2nncc2CO[C@@H]1CN(C)C(=O)Nc1ccccc1C(F)(F)F	none (no result: OX1R antag-1, GPR7 antag, CHO parental Ca, OX1R antag-2)
O=C1NC2(CCCCC2)C(=O)N1Cc1cccc(C(F)(F)F)c1	TAAR1 ag 71 | TAAR1 ag confirm inactive | Ga16 nonsel ag inactive | TAAR1 desens inactive | Ga16 nonsel ant inactive
Nc1nonc1-n1nnc(C(=O)N/N=C/c2ccco2)c1-c1ccccc1	TAAR1 ag 100.3 | TAAR1 ag confirm 71.7 | Ga16 nonsel ag 47.5 | TAAR1 desens inactive | Ga16 nonsel ant inactive
COc1ccccc1NCC(O)COc1ccc(C(C)(C)C)cc1 (centres undefined)	none
CCOC(=O)Cc1c(C)nc2c(-c3ccc(Cl)cc3)c[nH]n2c1=O	none
NC(N)=N/N=C(\N=Nc1ccccc1)c1ccc(Cl)cc1	TAAR1 ag 49.0 (no result: OX1R antag-1, GPR7 antag, CHO parental Ca, OX1R antag-2) | TAAR1 ag confirm 76.3 | Ga16 nonsel ag 37.8 | TAAR1 desens 76.9 | Ga16 nonsel ant 49.8
CCNC(=O)CN(Cc1ccccc1)S(=O)(=O)c1ccccc1	none
Cc1ccccc1C(=O)N[C@@H](Cc1cccnc1)C(=O)N1CCC[C@H]1C(=O)NCCc1ccccc1Cl	TAAR1 ag 40.7 (no result: OX1R antag-1, GPR7 antag, CHO parental Ca, OX1R antag-2) | TAAR1 ag confirm 84.0 | Ga16 nonsel ag 18.6 | TAAR1 desens 83.9 | Ga16 nonsel ant inactive
CCOc1cccc(-c2c(C(=O)N/N=C(\C)c3cccs3)nnn2-c2nonc2N)c1	TAAR1 antagonist 88.2, TAAR1 ag 132.0 | TAAR1 ag confirm 134.1 | Ga16 nonsel ag 98.1 | TAAR1 desens 96.6 | Ga16 nonsel ant 69.8
CCCn1nnnc1NCc1cccc(OC)c1	none
Cc1ccccc1C(=O)NNC(=O)c1cccc([N+](=O)[O-])c1	none
Cc1cc2c(cc1S(=O)(=O)CCC(=O)NCCc1ccccc1)OCC(=O)N2	TAAR1 antagonist 51.5, TAAR1 ag 88.7 | TAAR1 ag confirm 100.8 | Ga16 nonsel ag inactive | TAAR1 desens 74.7 | Ga16 nonsel ant inactive
COc1ccc(OC)c(C(c2nnnn2Cc2ccco2)N2CCN(C)CC2)c1 (centres undefined)	none
COP(=O)(OC)c1nc(-c2cccc3ccccc23)oc1NCCc1ccccc1	TAAR1 antagonist 75.2, TAAR1 ag 74.5 | TAAR1 ag confirm 88.2 | Ga16 nonsel ag inactive | TAAR1 desens 83.0 | Ga16 nonsel ant 27.0
CCCCC(CC)CNC(=O)C1C2C=CC(C2)C1C(=O)O (centres undefined)	TAAR1 antagonist 49, TAAR1 ag 78 | TAAR1 ag confirm 90 | Ga16 nonsel ag inactive | TAAR1 desens 51 | Ga16 nonsel ant inactive

Screening results from PubChem BioAssay.
